The source made the active and inactive calls. The calls are words filed in the database; no cut-off is given here.
What was measured:
[1] = molecular target: T1, Mitogen-activated protein kinase 8 (Homo sapiens, UniProt P45983); assay: Binding affinity to human full-length JNK1 (M1 to Q384 residues) expressed in HEK293 cells measured after 1 hr by Kinomescan method; type: cell-based
How it was run: (§1)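 Competition binding on a phage-display/cell-expressed kinase platform; each compound incubated with kinase 1 h at room temperature. Unbound kinase was captured on an immobilized affinity ligand and quantified by qPCR. N.A. means no inhibition below 40 µM.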

[2] = molecular target: T2, Mitogen-activated protein kinase 9 (Homo sapiens, UniProt P45984); assay: Binding affinity to human full-length JNK2 (M1 to Q382 residues) expressed in HEK293 cells measured after 1 hr by Kinomescan method; type: cell-based; how it was run: as §1
Target sequence in this assay (P45984 whole entry, the tested form may be a part): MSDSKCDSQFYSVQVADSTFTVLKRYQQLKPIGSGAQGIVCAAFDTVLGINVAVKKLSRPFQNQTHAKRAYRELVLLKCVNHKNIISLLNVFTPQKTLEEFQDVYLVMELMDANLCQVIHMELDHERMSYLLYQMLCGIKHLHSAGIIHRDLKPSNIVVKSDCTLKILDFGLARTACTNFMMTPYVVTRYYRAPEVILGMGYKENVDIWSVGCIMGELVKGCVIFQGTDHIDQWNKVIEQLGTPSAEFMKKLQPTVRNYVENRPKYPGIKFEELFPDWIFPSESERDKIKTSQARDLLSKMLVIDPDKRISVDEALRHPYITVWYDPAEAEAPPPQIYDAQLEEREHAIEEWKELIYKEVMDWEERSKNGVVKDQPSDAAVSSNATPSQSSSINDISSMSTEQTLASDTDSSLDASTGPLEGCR

[3] = molecular target: T3, Mitogen-activated protein kinase 10 (Homo sapiens, UniProt P53779); assay: Binding affinity to human partial length JNK3 (V28 to Q422 residues) expressed in HEK293 cells measured after 1 hr by Kinomescan method; type: cell-based; how it was run: as §1
[4] = molecular target: T4, c-Jun N-terminal kinase, JNK (Homo sapiens, UniProt P45983+P53779+P45984); assay: Inhibition of JNK in human THP1-Blue cells assessed as reduction in LPS-induced NFkappaB/AP1 activation preincubated for 30 mins followed by LPS-stimulation and measured after 24 hrs by quanti-blue staining based alkaline phosphatase reporter gene assay; type: cell-based
[5] = molecular target: T4, c-Jun N-terminal kinase, JNK; assay: Inhibition of JNK in human MONO-MAC-6 cells assessed as reduction in LPS-induced IL6 production preincubated for 30 mins followed by LPS-stimulation and measured after 24 hrs by ELISA; type: cell-based
How it was run: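 MonoMac-6 cells, 2 × 10^5/well in medium with 3% endotoxin-free FBS, were pretreated 30 min with compound or DMSO, then stimulated with 250 ng/ml LPS for 24 h. IL-6 in the supernatant was measured by human IL-6 ELISA. IC50 came from percent inhibition vs log concentration (at least five points); triplicate samples, representative of three experiments.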

[6] = Cytotoxicity against human THP1-Blue cells assessed as effect on cell viability up to 50 uM after 24 hrs by CellTiter-Glo luminescent cell viability assay; type: cell-based
How it was run: (§2)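 Viability of MonoMac-6 and THP-1Blue cells was tested with compound up to 50 µM for 24 h at 37 °C, 5% CO2. After 30 min equilibration to room temperature, CellTiter-Glo reagent was added and luminescence read. IC50 was derived from percent inhibition vs log concentration, at least five points.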

MONO-MAC-6 = assay: Cytotoxicity against human MONO-MAC-6 cells assessed as effect on cell viability up to 50 uM after 24 hrs by CellTiter-Glo luminescent cell viability assay; type: cell-based; conditions: mono-mac-6, 24 h; how it was run: as §2
[7] = system: Transcription factor AP-1 (Homo sapiens); assay: Inhibition of LPS-induced c-Jun phosphorylation at ser73 residues in human MONO-MAC-6 cells at 6.25 to 50 uM preincubated for 30 mins followed by LPS-stimulation and measured after 30 mins by Western blot analysis
[8] = molecular target: T2, Mitogen-activated protein kinase 9; assay: Binding affinity to human full-length JNK2 (M1 to Q382 residues) expressed in HEK293 cells at <40 uM after 1 hr by Kinomescan method; type: cell-based
How it was run: (§3)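 Competition binding on a phage-display/cell-expressed kinase platform; each compound incubated with kinase 1 h at room temperature. Unbound kinase was captured on an immobilized affinity ligand and quantified by qPCR. […] N.A. means no inhibition below 40 µM.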
Target sequence in this assay (P45984 whole entry, looked up, the tested form may be a part): as the sequence (P45984 whole entry, the tested form may be a part) above

[9] = molecular target: T3, Mitogen-activated protein kinase 10; assay: Binding affinity to human partial length JNK3 (V28 to Q422 residues) expressed in HEK293 cells at <40 uM after 1 hr by Kinomescan method; type: cell-based; how it was run: as §3
[10] = molecular target: T5, High affinity nerve growth factor receptor (Homo sapiens, UniProt P04629); assay: Binding affinity to human partial length TRKA (G475 to G790 residues) expressed in HEK293 cells measured after 1 hr by Kinomescan method; type: cell-based
Target sequence in this assay (P04629 whole entry, the tested form may be a part): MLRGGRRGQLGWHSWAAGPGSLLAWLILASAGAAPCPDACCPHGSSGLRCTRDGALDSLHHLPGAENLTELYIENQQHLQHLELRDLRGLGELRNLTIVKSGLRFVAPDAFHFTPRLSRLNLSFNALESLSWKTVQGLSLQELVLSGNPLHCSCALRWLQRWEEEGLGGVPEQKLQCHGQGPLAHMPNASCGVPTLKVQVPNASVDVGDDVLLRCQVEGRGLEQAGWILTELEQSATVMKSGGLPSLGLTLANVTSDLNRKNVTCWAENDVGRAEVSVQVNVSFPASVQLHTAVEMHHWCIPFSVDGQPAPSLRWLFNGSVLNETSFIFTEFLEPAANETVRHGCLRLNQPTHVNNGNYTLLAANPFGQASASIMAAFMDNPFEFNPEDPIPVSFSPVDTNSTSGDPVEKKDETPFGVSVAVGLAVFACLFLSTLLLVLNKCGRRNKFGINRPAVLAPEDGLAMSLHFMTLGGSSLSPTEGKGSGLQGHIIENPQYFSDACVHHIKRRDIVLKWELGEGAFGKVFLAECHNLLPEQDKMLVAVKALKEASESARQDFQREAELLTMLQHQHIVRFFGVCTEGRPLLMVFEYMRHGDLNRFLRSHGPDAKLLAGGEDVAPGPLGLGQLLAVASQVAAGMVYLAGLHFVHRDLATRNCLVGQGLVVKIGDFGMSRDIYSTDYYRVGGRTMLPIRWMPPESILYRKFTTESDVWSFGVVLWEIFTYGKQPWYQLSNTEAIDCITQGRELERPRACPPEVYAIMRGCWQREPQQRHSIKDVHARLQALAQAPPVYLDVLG

[11] = molecular target: BDNF/NT-3 growth factors receptor (Homo sapiens, UniProt Q16620); assay: Binding affinity to human partial length TRKB (Q547 to G838 residues) expressed in HEK293 cells measured after 1 hr by Kinomescan method; type: cell-based
[12] = molecular target: Casein kinase I isoform delta (Homo sapiens) (UniProt P48730); assay: Inhibition of ligand binding to human full-length CK1delta (M1 to K409 residues) expressed in bacterial expression system at 10 uM measured after 1 hr by Kinomescan method relative to control
How it was run: (§4)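 Binding ran 1 h at room temperature. Kinase not bound to compound was captured by an immobilized affinity ligand and measured by qPCR, in duplicate.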

[13] = molecular target: T5, High affinity nerve growth factor receptor; assay: Inhibition of ligand binding to human partial length TRKA (G475 to G790 residues) expressed in HEK293 cells at 10 uM measured after 1 hr by Kinomescan method relative to control; type: cell-based; how it was run: as §4
Target sequence in this assay (P04629 33-796 limits assumed): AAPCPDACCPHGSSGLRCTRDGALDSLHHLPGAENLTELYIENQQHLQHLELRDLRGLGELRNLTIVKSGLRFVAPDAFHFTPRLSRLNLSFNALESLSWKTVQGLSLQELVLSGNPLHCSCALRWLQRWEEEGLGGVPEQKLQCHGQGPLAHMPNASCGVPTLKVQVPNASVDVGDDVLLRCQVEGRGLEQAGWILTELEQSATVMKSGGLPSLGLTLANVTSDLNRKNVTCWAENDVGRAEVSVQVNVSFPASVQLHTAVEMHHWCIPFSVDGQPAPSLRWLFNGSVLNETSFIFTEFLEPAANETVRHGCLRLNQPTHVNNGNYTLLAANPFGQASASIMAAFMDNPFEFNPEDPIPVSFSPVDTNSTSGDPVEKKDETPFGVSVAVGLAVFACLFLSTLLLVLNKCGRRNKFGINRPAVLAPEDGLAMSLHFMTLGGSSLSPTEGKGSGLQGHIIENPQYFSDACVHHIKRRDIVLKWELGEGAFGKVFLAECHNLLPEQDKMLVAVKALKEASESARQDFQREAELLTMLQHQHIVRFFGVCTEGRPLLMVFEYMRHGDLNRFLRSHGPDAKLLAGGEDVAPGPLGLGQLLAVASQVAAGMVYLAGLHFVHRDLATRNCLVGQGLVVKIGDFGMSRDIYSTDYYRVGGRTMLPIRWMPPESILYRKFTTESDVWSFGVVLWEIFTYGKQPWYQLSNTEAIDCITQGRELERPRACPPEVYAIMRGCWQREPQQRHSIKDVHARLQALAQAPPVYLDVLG

[14] = molecular target: T1, Mitogen-activated protein kinase 8; assay: Inhibition of ligand binding to human full-length JNK1 (M1 to Q384 residues) expressed in HEK293 cells at 10 uM measured after 1 hr by Kinomescan method relative to control; type: cell-based; how it was run: as §4
[15] = molecular target: T2, Mitogen-activated protein kinase 9; assay: Inhibition of ligand binding to human full-length JNK2 (M1 to Q382 residues) expressed in HEK293 cells at 10 uM measured after 1 hr by Kinomescan method relative to control; type: cell-based; how it was run: as §4
Target sequence in this assay (P45984 whole entry, looked up, the tested form may be a part): as the sequence (P45984 whole entry, the tested form may be a part) above

[16] = molecular target: T3, Mitogen-activated protein kinase 10; assay: Inhibition of ligand binding to human partial length JNK3 (V28 to Q422 residues) expressed in HEK293 cells at 10 uM measured after 1 hr by Kinomescan method relative to control; type: cell-based; how it was run: as §4
[17] = Lipophilicity, log P of the compound; type: physicochemical; conditions: octanol/water

T3 sequence (P53779 whole entry, the tested form may be a part): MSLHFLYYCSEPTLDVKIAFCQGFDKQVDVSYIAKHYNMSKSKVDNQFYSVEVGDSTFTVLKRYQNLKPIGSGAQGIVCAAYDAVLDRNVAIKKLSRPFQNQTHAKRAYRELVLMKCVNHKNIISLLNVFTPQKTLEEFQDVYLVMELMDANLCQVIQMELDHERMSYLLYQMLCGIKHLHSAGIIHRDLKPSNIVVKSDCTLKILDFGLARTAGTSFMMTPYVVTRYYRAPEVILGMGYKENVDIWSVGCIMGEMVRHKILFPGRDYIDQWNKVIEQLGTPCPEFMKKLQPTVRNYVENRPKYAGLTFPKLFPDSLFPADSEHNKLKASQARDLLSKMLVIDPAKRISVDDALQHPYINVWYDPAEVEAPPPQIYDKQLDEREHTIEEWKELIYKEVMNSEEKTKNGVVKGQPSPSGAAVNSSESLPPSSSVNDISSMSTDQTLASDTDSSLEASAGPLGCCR
T1 sequence (P45983 whole entry, the tested form may be a part): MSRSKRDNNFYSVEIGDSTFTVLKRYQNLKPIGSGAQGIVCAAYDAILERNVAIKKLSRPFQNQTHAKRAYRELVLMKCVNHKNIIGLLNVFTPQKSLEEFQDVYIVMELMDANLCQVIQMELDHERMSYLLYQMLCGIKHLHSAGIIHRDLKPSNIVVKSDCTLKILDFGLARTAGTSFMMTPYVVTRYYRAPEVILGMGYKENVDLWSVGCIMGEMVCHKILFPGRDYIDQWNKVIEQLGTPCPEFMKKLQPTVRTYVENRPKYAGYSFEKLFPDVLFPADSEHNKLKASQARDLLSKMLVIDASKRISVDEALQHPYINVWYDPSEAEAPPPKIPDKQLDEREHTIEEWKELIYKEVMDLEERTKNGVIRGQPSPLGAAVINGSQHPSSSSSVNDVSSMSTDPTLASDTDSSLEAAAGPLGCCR
Sequence of Casein kinase I isoform delta (Homo sapiens) (P48730 whole entry, looked up, the tested form may be a part, canonical isoform): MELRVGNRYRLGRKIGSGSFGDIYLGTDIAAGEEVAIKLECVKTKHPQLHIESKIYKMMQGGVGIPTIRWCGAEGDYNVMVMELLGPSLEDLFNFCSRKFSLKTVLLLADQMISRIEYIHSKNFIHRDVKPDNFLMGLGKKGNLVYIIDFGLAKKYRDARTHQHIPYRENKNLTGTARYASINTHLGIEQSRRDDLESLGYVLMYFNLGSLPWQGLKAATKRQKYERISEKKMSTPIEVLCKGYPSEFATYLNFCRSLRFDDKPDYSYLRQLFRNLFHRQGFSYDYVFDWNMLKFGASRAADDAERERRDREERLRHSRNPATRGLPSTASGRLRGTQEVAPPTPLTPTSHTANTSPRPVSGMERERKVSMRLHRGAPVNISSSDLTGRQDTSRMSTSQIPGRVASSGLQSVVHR
Sequence of BDNF/NT-3 growth factors receptor (Q16620 whole entry, the tested form may be a part, canonical isoform): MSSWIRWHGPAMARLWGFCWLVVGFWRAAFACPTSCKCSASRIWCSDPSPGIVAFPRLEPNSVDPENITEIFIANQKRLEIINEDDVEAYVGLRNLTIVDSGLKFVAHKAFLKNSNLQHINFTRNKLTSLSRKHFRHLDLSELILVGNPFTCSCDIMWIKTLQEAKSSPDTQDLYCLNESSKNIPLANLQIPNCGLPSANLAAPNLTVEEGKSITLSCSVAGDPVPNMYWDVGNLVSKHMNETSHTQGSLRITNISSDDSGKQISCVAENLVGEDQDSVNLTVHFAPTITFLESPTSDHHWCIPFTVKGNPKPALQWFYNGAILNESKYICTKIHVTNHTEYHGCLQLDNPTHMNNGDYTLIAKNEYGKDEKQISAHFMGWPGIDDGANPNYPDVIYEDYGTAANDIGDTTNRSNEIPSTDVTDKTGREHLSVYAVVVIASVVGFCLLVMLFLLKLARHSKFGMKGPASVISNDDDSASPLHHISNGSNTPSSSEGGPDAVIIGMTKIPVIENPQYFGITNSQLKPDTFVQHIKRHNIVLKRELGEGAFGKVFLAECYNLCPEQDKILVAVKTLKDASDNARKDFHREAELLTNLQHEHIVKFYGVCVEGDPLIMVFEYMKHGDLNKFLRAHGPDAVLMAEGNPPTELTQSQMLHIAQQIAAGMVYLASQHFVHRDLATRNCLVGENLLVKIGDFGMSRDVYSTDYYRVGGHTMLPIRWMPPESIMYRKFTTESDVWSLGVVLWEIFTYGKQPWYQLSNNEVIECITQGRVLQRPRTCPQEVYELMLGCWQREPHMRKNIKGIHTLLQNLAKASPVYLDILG

Kd [2] [nM]	Kd [3] [nM]	IC50 [4] [nM]	inhibition [4]	IC50 [5] [nM]	inhibition [5]	inhibition [7]	inhibition [12] [%]	inhibition [13] [%]	inhibition [14] [%]	inhibition [15] [%]	inhibition [16] [%]	logP [17]	SMILES	Kd [1] [nM]	Activity [6]	Activity (MONO-MAC-6)	Activity [8]	Activity [9]	Kd [10] [nM]	Kd [11] [nM]
735	76	2500	Dose-dependent effect	3300	Dose-dependent effect	Active	–	–	–	–	–	–	CCOC(=O)CO/N=C1\c2ccccc2-c2nc3ccccc3nc21	22	Non-Toxic	Non-Toxic	–	–	–	–
–	–	–	–	–	–	–	–	–	–	–	–	–	O=C1c2ccccc2-n2c1nc1ccccc1c2=O [TRYPTANTHRIN]	23000	–	–	inactive	inactive	9200	7200
–	–	–	Dose-dependent effect	–	Dose-dependent effect	–	> 90	> 90	> 90	> 90	> 90	2.92	O=c1c2ccccc2nc2n1-c1ccccc1/C2=N\O	–	–	–	–	–	1100	–
